Measurements: ChEMBL document CHEMBL1128592, “Phenethylthiazolethiourea (PETT) compounds, a new class of HIV-1 reverse transcriptase inhibitors. 1. Synthesis and basic structure-activity relationship studies of PETT analogs” (J Med Chem, 1995)

Tests used:
[1] = target: Human immunodeficiency virus type 1 reverse transcriptase (Human immunodeficiency virus 1, UniProt Q72547); test: Inhibition of HIV-1 reverse transcriptase using rCdG as template and dGTP as substrate
[2] = target: Human immunodeficiency virus type 1 reverse transcriptase (Human immunodeficiency virus 1) (UniProt Q72547); test: Concentration which reduced the cytopathic effect of HIV-1 in MT-4 infected cells; type: functional, cell-based
In short: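 MT4 cells at 2 × 10⁵ cells/mL in RPMI 1640 with 10% FCS, penicillin and streptomycin (2 × 10⁴ cells/well). Compounds added from DMSO stocks diluted in medium (final DMSO ≤1%), then HIV-1 IIIB at 10 TCID₅₀/well. After 6 days in CO₂, surviving cells read by XTT. ED₅₀ is the concentration reducing virus cytopathic effect, mean of at least two experiments.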

[3] = Concentration which reduced the viability of the uninfected MT-4 cells to 50% compared to untreated control cells; details: MT4

CCc1csc(NC(=S)NCCc2ccccc2)n1
IC50 [1]: 600 nM | ED50 [2]: 700 nM | CD50 [3]: > 340 µM

Oc1ccccc1CCNC(=S)Nc1nccs1
IC50 [1]: 1100 nM | ED50 [2]: 4000 nM | CD50 [3]: 100 µM

CCCCc1csc(NC(=S)NCCc2ccccc2)n1
IC50 [1]: 2500 nM | ED50 [2]: 1300 nM | CD50 [3]: 313 µM

O=[N+]([O-])c1ccccc1CCNC(=S)Nc1nccs1
IC50 [1]: 150 nM | ED50 [2]: 1100 nM | CD50 [3]: 123 µM

S=C(NCCc1ccccc1)Nc1cnccn1
IC50 [1]: 3900 nM | ED50 [2]: > 10000 nM | CD50 [3]: > 390 µM

FC(F)(F)c1csc(NC(=S)NCCc2ccccc2)n1
IC50 [1]: 550 nM | ED50 [2]: 500 nM | CD50 [3]: 9 µM

CC(C)=CCN1Cc2cc(Cl)cc3[nH]c(=S)n(c23)C[C@@H]1C
IC50 [1]: 200 nM | ED50 [2]: 250 nM

S=C(NCCc1cccnc1)Nc1nccs1
IC50 [1]: > 10000 nM | ED50 [2]: 6400 nM | CD50 [3]: 83 µM

Cc1ccc(NC(=S)NCCc2ccccc2)nc1
IC50 [1]: 30 nM | ED50 [2]: 150 nM

CCOc1cccc(F)c1CCNC(=S)Nc1ccc(C)cn1
IC50 [1]: 4.5 nM | ED50 [2]: 200 nM | CD50 [3]: 60 µM

N#Cc1csc(NC(=S)NCCc2ccccc2)n1
IC50 [1]: 200 nM | ED50 [2]: 200 nM

S=C(NCCc1ccco1)Nc1nccs1
IC50 [1]: 650 nM | ED50 [2]: 5200 nM | CD50 [3]: 89 µM

S=C(NCCc1ccccc1)Nc1ncccc1Br
IC50 [1]: > 10000 nM | ED50 [2]: > 10000 nM | CD50 [3]: 297 µM

O=C(NCCc1ccccc1)Nc1nccs1
IC50 [1]: > 10000 nM | ED50 [2]: > 10000 nM | CD50 [3]: 113 µM

CC(C/N=C(\S)Nc1nccs1)c1ccccc1 (stereo not drawn)
ED50 [2]: 1200 nM | CD50 [3]: 108 µM

Fc1cccc(CCNC(=S)Nc2nccs2)c1
IC50 [1]: 150 nM | ED50 [2]: 250 nM | CD50 [3]: 78 µM

CC(C)c1csc(NC(=S)NCCc2ccccc2)n1
IC50 [1]: 200 nM | ED50 [2]: 1300 nM | CD50 [3]: > 330 µM

S=C(NCCc1ccccn1)Nc1nccs1
IC50 [1]: 200 nM | ED50 [2]: 1300 nM | CD50 [3]: 76 µM

S=C(NCCc1ccccc1Cl)Nc1nccs1
IC50 [1]: 600 nM | ED50 [2]: 400 nM | CD50 [3]: 100 µM

Fc1ccccc1CCNC(=S)Nc1nccs1
IC50 [1]: 60 nM | ED50 [2]: 100 nM | CD50 [3]: 75 µM

S=C(NCCc1ccccc1)Nc1nncs1
IC50 [1]: 1900 nM | ED50 [2]: 5300 nM

COc1cccc(F)c1CCNC(=S)Nc1nccs1
IC50 [1]: 10 nM | ED50 [2]: 300 nM | CD50 [3]: 51 µM

Cc1ccc(NC(=S)NCCc2c(F)cccc2F)nc1
IC50 [1]: 3 nM | ED50 [2]: 10 nM | CD50 [3]: > 325 µM

CN(/C(S)=N/CCc1ccccc1)c1nccs1
IC50 [1]: 1500 nM | ED50 [2]: 10000 nM | CD50 [3]: 65 µM

COc1ccc(Br)cc1CCNC(=S)Nc1nccs1
IC50 [1]: 30 nM | ED50 [2]: 50 nM | CD50 [3]: 94 µM

S=C(NCCc1ccccc1)Nc1cc[nH]n1
IC50 [1]: > 10000 nM | ED50 [2]: > 10000 nM | CD50 [3]: 122 µM

[N-]=[N+]=Nc1ccccc1CCNC(=S)Nc1nccs1
IC50 [1]: 30 nM

Cn1cccc1CC/N=C(\S)Nc1nccs1
IC50 [1]: 1900 nM | ED50 [2]: > 10000 nM | CD50 [3]: 143 µM

[N-]=[N+]=Nc1ccccc1CC/N=C(\S)Nc1nccs1
ED50 [2]: 100 nM | CD50 [3]: 92 µM

CCCOc1cccc(CCNC(=S)Nc2nccs2)c1
IC50 [1]: 200 nM | ED50 [2]: 2200 nM | CD50 [3]: 75 µM

Fc1cccc(F)c1CC/N=C(\S)Nc1ccc(Br)cn1
ED50 [2]: 10 nM | CD50 [3]: 67 µM

CCCc1csc(NC(=S)NCCc2ccccc2)n1
IC50 [1]: 350 nM | ED50 [2]: 1600 nM | CD50 [3]: > 330 µM

Cc1ccnc2c1NC(=O)c1cccnc1N2C1CC1
ED50 [2]: 150 nM

Cc1ccc(NC(=S)NCCc2ccccn2)nc1
IC50 [1]: 50 nM | ED50 [2]: 300 nM | CD50 [3]: 73 µM

S=C(NCCc1ccccc1)Nc1ncc(Cl)s1
IC50 [1]: 2400 nM | ED50 [2]: 2700 nM | CD50 [3]: 15 µM

Fc1cccc(F)c1CCNC(=S)Nc1ccc(Br)cn1
IC50 [1]: 1 nM

CCOC(=O)c1csc(NC(=S)NCCc2ccccc2)n1
IC50 [1]: 200 nM | ED50 [2]: 500 nM | CD50 [3]: 60 µM

S=C(NCCc1ccccc1)Nc1ccccn1
IC50 [1]: 20 nM | ED50 [2]: 200 nM

Cc1cn([C@H]2C[C@H](N=[N+]=[N-])[C@@H](CO)O2)c(=O)[nH]c1=O
ED50 [2]: 7 nM

CC(C)Oc1cccc(CCNC(=S)Nc2nccs2)c1
IC50 [1]: 400 nM | ED50 [2]: 400 nM | CD50 [3]: 16 µM

Cc1ccccc1CCNC(=S)Nc1nccs1
IC50 [1]: 80 nM | ED50 [2]: 950 nM | CD50 [3]: 72 µM

O=C(O)c1csc(/N=C(\S)NCCc2ccccc2)n1
IC50 [1]: > 10000 nM | ED50 [2]: > 10000 nM | CD50 [3]: > 325 µM

CCOc1cccc(CCNC(=S)Nc2nccs2)c1
IC50 [1]: 60 nM | ED50 [2]: 150 nM | CD50 [3]: 91 µM

S=C(NCCc1ccncc1)Nc1nccs1
IC50 [1]: > 10000 nM | ED50 [2]: > 10000 nM | CD50 [3]: 113 µM

CN(CCc1ccccc1)/C(S)=N\c1nccs1
IC50 [1]: > 10000 nM | ED50 [2]: > 10000 nM | CD50 [3]: 29 µM

CCc1csc(NC(=S)NCCc2c(F)cccc2F)n1
IC50 [1]: 5.5 nM | ED50 [2]: 80 nM | CD50 [3]: > 305 µM

S=C(NCCc1ccccc1)Nc1nc2ccccc2s1
IC50 [1]: 200 nM | ED50 [2]: 1100 nM

Cc1csc(NC(=S)NCCc2ccccc2)n1
IC50 [1]: 100 nM | ED50 [2]: 400 nM | CD50 [3]: > 360 µM

COc1cccc(OC)c1CCNC(=S)Nc1nccs1
IC50 [1]: 90 nM | ED50 [2]: 90 nM | CD50 [3]: 37 µM

COc1cccc(CCNC(=S)Nc2nccs2)c1
IC50 [1]: 150 nM | ED50 [2]: 600 nM | CD50 [3]: 143 µM

CCOc1cccc(F)c1CCNC(=S)Nc1nccs1
IC50 [1]: 10 nM | ED50 [2]: 200 nM | CD50 [3]: 37 µM

CC(CNC(=S)Nc1nccs1)c1ccccc1 (stereo not drawn)
IC50 [1]: 450 nM

COc1ccccc1CCNC(=S)Nc1nccs1
IC50 [1]: 40 nM | ED50 [2]: 400 nM | CD50 [3]: 102 µM

Fc1cccc(Cl)c1CCNC(=S)Nc1nccs1
IC50 [1]: 6 nM | ED50 [2]: 50 nM | CD50 [3]: 111 µM

S=C(NCCc1ccccc1)Nc1ccc(Br)cn1
IC50 [1]: 15 nM | ED50 [2]: 50 nM

COc1ccc(CCNC(=S)Nc2nccs2)cc1
IC50 [1]: 350 nM | ED50 [2]: 5500 nM | CD50 [3]: 68 µM

CCOc1cccc(F)c1CCNC(=S)Nc1ccc(Br)cn1
IC50 [1]: 6 nM | ED50 [2]: 20 nM | CD50 [3]: 50 µM

S=C(NCCCc1ccccc1)Nc1nccs1
IC50 [1]: 4500 nM | ED50 [2]: > 10000 nM | CD50 [3]: > 360 µM

CC(Cc1ccccc1)/N=C(\S)Nc1nccs1 (stereo not drawn)
IC50 [1]: > 10000 nM | ED50 [2]: > 10000 nM | CD50 [3]: 87 µM

CCc1cc(NCc2nc3c(Cl)ccc(Cl)c3o2)c(O)nc1C [L-697661]
IC50 [1]: 100 nM | ED50 [2]: 65 nM | CD50 [3]: 114 µM

S=C(NCCc1cccc(Oc2ccccc2)c1)Nc1nccs1
IC50 [1]: 1100 nM | ED50 [2]: 2800 nM | CD50 [3]: 14 µM

Fc1cccc(F)c1CCNC(=S)Nc1nccs1
IC50 [1]: 10 nM | ED50 [2]: 20 nM | CD50 [3]: 33 µM

COc1ccc(OC)c(CCNC(=S)Nc2nccs2)c1
IC50 [1]: 200 nM | ED50 [2]: 400 nM | CD50 [3]: 86 µM

CCCCCCOc1cccc(CC/N=C(\S)Nc2nccs2)c1
IC50 [1]: > 10000 nM | ED50 [2]: > 10000 nM | CD50 [3]: 8 µM

S=C(NCc1ccccc1)Nc1nccs1
IC50 [1]: 1200 nM | ED50 [2]: > 10000 nM | CD50 [3]: 120 µM

S=C(NCCc1ccccn1)Nc1ccc(Br)cn1
ED50 [2]: 20 nM

S=C(NCCc1ccccc1)Nc1nccs1
IC50 [1]: 900 nM | ED50 [2]: 1300 nM
